From publication PMC4292800 (Bioorganic & medicinal chemistry, 2014)
Each block holds one compound with its values, some of them ahead of it.

Columns and labels:
[1] = Oxidation kinetics of 1 into 2 by HPLC; assay type: physicochemical
Procedure, shortened: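 In PBS, alone or with 10 mM H2O2 (a tenfold excess), the test compound's conversion to its oxidised product was followed by reverse-phase HPLC on a C-18 column (Synergi Hydro-RP, 4 μm, 80 Å, 150 × 4.6 mm), and a conversion rate was derived. N-acetylcysteine was then added in limiting amount to mimic cellular thiol addition; the adduct was confirmed by FTMS.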

[2] = tested on: primary CD34+ normal human blood stem cells; assay: MTT cytotoxicity selectivity, normal blood stem cells versus AML cells; assay type: cell-based; conditions: CD34+ normal human blood stem cells vs MA9.3RAS
Procedure, shortened: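 Both cell types get the same MTT assay. AML cells are cultured in IMDM with 20% bovine calf serum; UCB cells in the same medium plus SCF, IL-3, IL-6, Flt-3L and TPO. Cells are seeded at 4 × 10^4/well, held overnight at 37°C, then exposed 48 h to freshly dissolved test compound. Medium is replaced with MTT for 4 h, then DMSO, OD 575 nm. IC50 comes from a four-parameter sigmoid fit (triplicates, repeated twice), and the ratio is normal IC50 over AML IC50.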

[3] = Oxidation of 14 to 14-ox/14-red by HPLC; assay type: physicochemical
Procedure, shortened: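 Oxidation of the test compound to its bicyclic oxidised/reduced products was followed by reverse-phase C-18 HPLC. Under normal atmosphere the reaction was fitted as pseudo-zero-order to give t1/2. Activation used one molar equivalent of hydrogen peroxide, and rate enhancement was estimated from a lower-limit t1/2 against the atmosphere-only reaction.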

conversion of 1 to 2 ([1]; PBS, no exogenous oxidant, in one hour): approximately 50%
Structure (SMILES): CN(CC(=O)Nc1cc(O)ccc1O)c1ccccc1 [Compound 1, N-(2,5-dihydroxyphenyl)-2-(methyl(phenyl)amino) acetamide]
rate of conversion of 1 to 2 ([1]; PBS, absence of exogenous oxidant): 0.011 ± 0.002 min^−
rate of conversion of 1 to 2 ([1]; presence of 10 mM H2O2, a tenfold excess): 0.6 ± 0.1 min^−
rate of conversion of 1 into 2 ([1]; with hydrogen peroxide (Figure 2D legend)): 0.6 min⁻¹

Structure (SMILES): O=C(COc1ccccc1)Nc1cc(O)ccc1O [Compound 10, N-(2,5-dihydroxyphenyl)-2-phenoxyacetamide]
selectivity factor (ratio of IC50 of normal cells over IC50 of AML cells) [2]: limited selectivity

Structure (SMILES): O=C(CSc1ccccc1)Nc1cc(O)ccc1O [Compound 11, N-(2,5-dihydroxyphenyl)-2-(phenylthio)acetamide]
selectivity factor (ratio of IC50 of normal cells over IC50 of AML cells) [2]: limited selectivity

conversion of 14 to its oxidation product ([3]; under argon atmosphere, two hours): 4±3%
Structure (SMILES): O=C(CNC1CCCCC1)Nc1cc(O)ccc1O [Compound 14, 2-(cyclohexylamino)-N-(2,5-dihydroxyphenyl)acetamide]
time for conversion of all 14 ([3]; hydrogen peroxide (Figure 3C legend)): less than 0.1 hrs
activation by hydrogen peroxide ([3]; rate enhancement with hydrogen peroxide vs atmosphere): more than 150 fold
